Reference: ChEMBL document CHEMBL1255198, “Expanding the diversity of allosteric bcr-abl inhibitors” (J Med Chem, 2010)

Assay: Inhibition of Bcr-Abl E255K mutant in mouse BA/F3 cells assessed as cell growth inhibition
Conditions: BaF3

Row | Compound | EC50 [µM]
1 | NS(=O)(=O)c1ccc(-c2cc(Nc3ccc(OC(F)(F)F)cc3)ncn2)cc1 | 0.31
2 | CS(=O)(=O)Nc1ccc(-c2cc(Nc3ccc(OC(F)(F)F)cc3)ncn2)cc1 | 0.36
3 | O=C(NCCO)c1cccc(-c2cc(Nc3ccc(OC(F)(F)F)cc3)ncn2)c1 | 0.58
4 | FC(F)(F)Oc1ccc(Nc2cc(-c3cn[nH]c3)ncn2)cc1 | 0.52
5 | CN1CCN(C(=O)c2cc3c(Nc4ccc(OC(F)(F)F)cc4)ncnc3s2)CC1 | 1.33
6 | FC(F)(F)Oc1ccc(Nc2ncnc3c2ccn3CCN2CCOCC2)cc1 | 1.22
7 | OCCn1ncc2c(Nc3ccc(OC(F)(F)F)cc3)ncnc21 | 1.61
8 | CC(C)(C)n1ncc2c(Nc3ccc(OC(F)(F)F)cc3)ncnc21 | 0.5
9 | NC(=O)c1cccc(-c2cc(Nc3ccc(OC(F)(F)F)cc3)ncn2)c1 | 0.6

Assay: Cytotoxicity against mouse BA/F3 cells
Assay type: cell-based
Conditions: BaF3
Method in brief: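 Parental IL-3-dependent murine Ba/F3 cells grown at 37 °C, 5% CO₂ in RPMI 1640 with 10% FBS, 1% L-glutamine and 10% WEHI-conditioned medium as IL-3 source. Growth after 48 h read by CellTiter-Glo luminescence.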

Row | Compound | EC50 [µM]
10 | FC(F)(F)Oc1ccc(Nc2cc(NCCN3CCOCC3)ncn2)cc1 | > 10
11 | Fc1ccc(Nc2cc(-c3ccncc3)ncn2)cc1 | > 10
12 | Cc1ccc(C(=O)Nc2cccc(C(F)(F)F)c2)cc1NC(=O)c1cc2c(Nc3ccc(OC(F)(F)F)cc3)ncnc2s1 | 8.9
13 | CS(=O)(=O)c1cccc(-c2cc(Nc3ccc(OC(F)(F)F)cc3)ncn2)c1 | > 10
14 | Nc1cccc(-c2cc(Nc3ccc(OC(F)(F)F)cc3)ncn2)c1 | > 10
15 | FC(F)(F)c1ccc(Nc2cc(-c3ccncc3)ncn2)cn1 | > 10
16 | FC(F)(F)Oc1ccc(Nc2ncnc(NCCN3CCOCC3)n2)cc1 | > 10
17 | FC(F)(F)Oc1ccc(Nc2ncnc3nn(Cc4cccnc4)cc23)cc1 | > 10
18 | NS(=O)(=O)c1ccc(-c2cc(Nc3ccc(OC(F)(F)F)cc3)ncn2)cc1 | > 10
19 | CS(=O)(=O)Nc1ccc(-c2cc(Nc3ccc(OC(F)(F)F)cc3)ncn2)cc1 | 2.21
20 | COC(=O)c1cc2c(Nc3ccc(OC(F)(F)F)cc3)ncnc2s1 | > 10
21 | OCc1cc2c(Nc3ccc(OC(F)(F)F)cc3)ncnc2s1 | > 10
22 | O=C(O)c1cc2c(Nc3ccc(OC(F)(F)F)cc3)ncnc2s1 | > 10
23 | O=C(NCCO)c1cccc(-c2cc(Nc3ccc(OC(F)(F)F)cc3)ncn2)c1 | > 10
24 | O=C(NCCN1CCOCC1)c1cccc(-c2cc(Nc3ccc(OC(F)(F)F)cc3)ncn2)c1 | > 10
25 | O=C(NCCO)c1cc2c(Nc3ccc(OC(F)(F)F)cc3)ncnc2s1 | > 10
26 | CCNC(=O)c1cc2c(Nc3ccc(OC(F)(F)F)cc3)ncnc2s1 | > 10
27 | CNC(=O)c1cccc(-c2cc(Nc3ccc(OC(F)(F)F)cc3)ncn2)c1 | > 10
28 | O=C(c1cccc(-c2cc(Nc3ccc(OC(F)(F)F)cc3)ncn2)c1)N1CCOCC1 | > 10
29 | O=C(c1cc2c(Nc3ccc(OC(F)(F)F)cc3)ncnc2s1)N1CCNCC1 | 4.07
30 | O=C(c1cc2c(Nc3ccc(OC(F)(F)F)cc3)ncnc2s1)N1CCN(N2CCCC2)CC1 | 5.77

Row | Compound | EC50 [µM]
31 | FC(F)(F)Oc1ccc(Nc2cc(-c3cn[nH]c3)ncn2)cc1 | > 10
32 | Cn1cc(-c2cc(Nc3ccc(OC(F)(F)F)cc3)ncn2)cn1 | > 10
33 | CC(C)Cn1cc(-c2cc(Nc3ccc(OC(F)(F)F)cc3)ncn2)cn1 | > 10
34 | CN1CCN(C(=O)c2cc3c(Nc4ccc(OC(F)(F)F)cc4)ncnc3s2)CC1 | 2.69
35 | O=C(c1cc2c(Nc3ccc(OC(F)(F)F)cc3)ncnc2s1)N1CCC(O)CC1 | > 10
36 | Cc1c(-c2cc(Nc3ccc(OC(F)(F)F)cc3)ncn2)cnn1-c1ccccc1 | > 10
37 | Cc1nn(C)c(C)c1-c1cc(Nc2ccc(OC(F)(F)F)cc2)ncn1 | > 10
38 | FC(F)(F)Oc1ccc(Nc2ncnc3[nH]ccc23)cc1 | > 10
39 | Cn1ccc2c(Nc3ccc(OC(F)(F)F)cc3)ncnc21 | > 10
40 | FC(F)(F)Oc1ccc(Nc2ncnc3c2ccn3CCN2CCOCC2)cc1 | > 10
41 | FC(F)(F)Oc1ccc(Nc2cc(-c3cnn(Cc4cccnc4)c3)ncn2)cc1 | > 10
42 | FC(F)(F)Oc1ccc(Nc2cc(-c3cccc4[nH]ccc34)ncn2)cc1 | 3.79
43 | COc1ccc(Cn2ccc3c(Nc4ccc(OC(F)(F)F)cc4)ncnc32)cc1 | > 10
44 | COCCCNC(=O)CCn1ccc2c(Nc3ccc(OC(F)(F)F)cc3)ncnc21 | > 10
45 | FC(F)(F)Oc1ccc(Nc2cc(-c3ccc4[nH]ccc4c3)ncn2)cc1 | > 10
46 | FC(F)(F)Oc1ccc(Nc2cc(-c3ccnc4[nH]ccc34)ncn2)cc1 | 6.85
47 | NC(=O)CCn1ccc2c(Nc3ccc(OC(F)(F)F)cc3)ncnc21 | > 10
48 | OCCn1ncc2c(Nc3ccc(OC(F)(F)F)cc3)ncnc21 | > 10
49 | CCn1ncc2c(Nc3ccc(OC(F)(F)F)cc3)ncnc21 | > 10
50 | Cc1nc(-c2cc(Nc3ccc(OC(F)(F)F)cc3)ncn2)cs1 | > 10
51 | CN(c1ccc(OC(F)(F)F)cc1)c1cc(NCCN2CCOCC2)ncn1 | > 10

Row | Compound | EC50 [µM]
52 | CCCn1ncc2c(Nc3ccc(OC(F)(F)F)cc3)ncnc21 | 6.6
53 | FC(F)(F)Oc1ccc(Nc2ncnc3c2cnn3C2CCCCC2)cc1 | 9.3
54 | COc1ccc(Nc2cc(NCCN3CCOCC3)ncn2)cc1 | > 10
55 | FC(F)(F)Oc1cccc(Nc2cc(NCCN3CCOCC3)ncn2)c1 | > 10
56 | NC(=O)Cn1ncc2c(Nc3ccc(OC(F)(F)F)cc3)ncnc21 | 3.3
57 | FC(F)(F)Oc1ccc(Nc2ncnc3c2cnn3Cc2ccccc2)cc1 | > 10
58 | FC(F)(F)Oc1ccc(Oc2cc(NCCN3CCOCC3)ncn2)cc1 | > 10
59 | FC(F)(F)Oc1ccc(-c2cc(NCCN3CCOCC3)ncn2)cc1 | > 10
60 | FC(F)(F)Oc1ccc(Nc2ncnc3c2cnn3Cc2cccnc2)cc1 | > 10
61 | NC(=O)c1ccc(Cn2ncc3c(Nc4ccc(OC(F)(F)F)cc4)ncnc32)cc1 | > 10
62 | FC(F)(F)Oc1ccc(Nc2cc(NCCCN3CCOCC3)ncn2)cc1 | > 10
63 | FC(F)(F)Oc1ccc(Nc2cc(N3CCOCC3)ncn2)cc1 | > 10
64 | FC(F)(F)c1ccc(Nc2cc(NCCN3CCOCC3)ncn2)cc1 | > 10
65 | FC(F)(F)Oc1ccc(CNc2cc(NCCN3CCOCC3)ncn2)cc1 | > 10
66 | FC(F)(F)Oc1ccc(Nc2ncnc3c2cnn3CC2CCOC2)cc1 (stereo not drawn) | > 10
67 | CC(C)(C)n1ncc2c(Nc3ccc(OC(F)(F)F)cc3)ncnc21 | 7.3
68 | FC(F)(F)Oc1ccc(Nc2cc(-n3ccnc3)ncn2)cc1 | > 10
69 | NC(=O)c1cccc(Oc2cc(Nc3ccc(OC(F)(F)F)cc3)ncn2)c1 | > 10
70 | Cc1c(NCCN2CCOCC2)ncnc1Nc1ccc(OC(F)(F)F)cc1 | > 10
71 | Cc1nc(NCCN2CCOCC2)cc(Nc2ccc(OC(F)(F)F)cc2)n1 | 1.11
72 | FC(F)(F)Oc1ccc(Nc2ncnc3c2cnn3Cc2ccncc2)cc1 | > 10

Row | Compound | EC50 [µM]
73 | Cc1nc(C)c(Cn2ncc3c(Nc4ccc(OC(F)(F)F)cc4)ncnc32)s1 | > 10
74 | NC(=O)c1cccc(Nc2cc(Nc3ccc(OC(F)(F)F)cc3)ncn2)c1 | > 10
75 | FC(F)(F)Oc1ccc(Nc2nccc(NCCN3CCOCC3)n2)cc1 | > 10
76 | FC(F)(F)Oc1ccc(Nc2ccnc(NCCN3CCOCC3)n2)cc1 | > 10
77 | FC(F)(F)Oc1ccc(Nc2ncnc3[nH]ncc23)cc1 | > 10
78 | OCCn1cc2c(Nc3ccc(OC(F)(F)F)cc3)ncnc2n1 | > 10
79 | CCn1cc2c(Nc3ccc(OC(F)(F)F)cc3)ncnc2n1 | > 10
80 | NC(=O)c1ccc(-c2cc(Nc3ccc(OC(F)(F)F)cc3)ncn2)cc1 | > 10
81 | NC(=O)c1ccccc1-c1cc(Nc2ccc(OC(F)(F)F)cc2)ncn1 | > 10
82 | FC(F)(F)Oc1ccc(Nc2cncc(NCCN3CCOCC3)n2)cc1 | > 10
83 | FC(F)(F)Oc1ccc(Nc2ccc(NCCN3CCOCC3)nn2)cc1 | > 10
84 | CCCn1cc2c(Nc3ccc(OC(F)(F)F)cc3)ncnc2n1 | > 10
85 | FC(F)(F)Oc1ccc(Nc2ncnc3nn(C4CCCCC4)cc23)cc1 | > 10
86 | NS(=O)(=O)c1cccc(-c2cc(Nc3ccc(OC(F)(F)F)cc3)ncn2)c1 | > 10
87 | FC(F)(F)Oc1ccc(Nc2cc(-c3ccncc3)ncn2)cc1 | > 10
88 | CN(c1ccc(OC(F)(F)F)cc1)c1cc(-c2ccncc2)ncn1 | > 10
89 | COc1ccc(Nc2cc(-c3ccncc3)ncn2)cc1 | > 10
90 | FC(F)(F)c1ccc(Nc2cc(-c3ccncc3)ncn2)cc1 | > 10
91 | NC(=O)Cn1cc2c(Nc3ccc(OC(F)(F)F)cc3)ncnc2n1 | > 10
92 | FC(F)(F)Oc1ccc(Nc2ncnc3nn(Cc4ccccc4)cc23)cc1 | > 10
93 | NC(=O)c1cccc(-c2cc(Nc3ccc(OC(F)(F)F)cc3)ncn2)c1 | > 10
